In the library only some 5.6% were active in any assay of this set; here they are far more common.
GRIN3A LBD mod = modulates the human NR3A ligand-binding domain. Tm shift relative to glycine control, % at 25 µM. NR3A LBD differential scanning fluorimetry, Tm shift; 0% = protein alone, 100% = glycine-bound protein. 340,000 tested, 2.5% active;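 active means melting temperature shift of at least 10% of the positive control shift, at one fixed dose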
CHOP UPR activ = activators of apoptotic arm of unfolded protein response (CHOP); CHO-CHOP luciferase reporter, UPR activation, luminescence; percent of tunicamycin response over DMSO baseline; activation, % at 10 µM; 330,000 tested, 0.34% active; AID 449763;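 active means at 10 µM dose, activation of 40% or more, normalized to positive control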;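 further: 100% = tunicamycin at 10 µg/mL and 0% = DMSO alone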
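System: CHO-CHOP luciferase reporter cell line | Buffer or medium: F12 medium containing 10% fetal bovine serum | Doses: One dose, 10 µM in 0.5% DMSO | Times: 6 h compound exposure at 37 °C after overnight seeding | Signal: Luciferase luminescence | Read-out: % activation vs tunicamycin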
CHOP inh = blocks CHOP induction under ER stress | 220,000 tested, 3.8% active | CHO-K1 CHOP-promoter luciferase, tunicamycin-induced, 15-18 h | inhibition, % at 10 µM;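 active means compounds that reduced the stress-induced luciferase reporter signal by more than about 70% of percent inhibition, limit read from the data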;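 further: 0% = tunicamycin plus vehicle and 100% = wells without tunicamycin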
MPTP inh = permeability transition pore inhibition. isolated mouse mitochondria, Ca2+ swelling absorbance, 30 min. inhibition, % at 10 µM. 360,000 tested, 1.4% active. AID 602449;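 active means inhibition of 50% or more, scaled per plate between neutral and stimulator controls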;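 further: 0% = DMSO wells given calcium and 100% = 1 mM EGTA wells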
UPR XBP1 act = activators of adaptive arm of unfolded protein response (XBP1). 330,000 tested, 0.33% active. CHO-XBP1 luciferase reporter, IRE1-XBP1 UPR activation, luminescence; percent of tunicamycin response, DMSO as zero. activation, % at 20 µM;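 active means versus positive control, 20 µM dose yields 30% or more activation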;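 further: 100% = tunicamycin at 10 µg/mL and 0% = DMSO only wells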
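Assay system: IRE1-XBP1 luciferase reporter CHO line. Input: 1000 cells/well. Buffer or medium: F12 with 10% serum. Doses: 20 µM, 1% DMSO. Times: overnight seeding at 37 °C, 6 h compound treatment at 37 °C. Technique: Steady-Glo luciferase glow luminescence, 10 min after reagent addition.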
aDG glyco act = increases alpha dystroglycan glycosylation; 360,000 tested, 0.22% active; activation, % at 10 µM; Pro5-aDG cells, alpha-DG glycosylation AlphaScreen (IIH6); 0% Pro5, 100% B10-LARGE cell signal; AID 624168;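 active means activation of at least 8% versus controls, or a plate z-score of at least 8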;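 further: Pro5 are CHO cells carrying HIG-tagged alpha-DG that lacks glycosylation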
Active calls of the source: *.

For Cc1ccc(/C=C2\CC(C)CC3=C2NC(=S)NC3c2ccc(C)cc2)cc1 (stereo not given) the results were GRIN3A LBD mod 0, CHOP UPR activ 0, CHOP inh 53, MPTP inh 2, UPR XBP1 act -2 and aDG glyco act 0.
CC(C)C[C@H]1CN(CCCC[C@H]2CNC(=O)C(=O)N2CC2CCCCC2)C(=O)C(=O)N1CCc1ccccc1 was read as MPTP inh -2 and aDG glyco act 0.
`Cc1cc(CNC[C@H]2O[C@@H](n3cnc4c(N)ncnc43)[C@H](O)[C@@H]2O)no1` gave MPTP inh -1 and aDG glyco act 0.
Screening CCN(CC)S(=O)(=O)c1ccc(O)c(NC(=O)c2cc(-c3cc(OC)c(OC)c(OC)c3)nc3ccccc23)c1 returned GRIN3A LBD mod 17*, CHOP UPR activ 2, MPTP inh 5, UPR XBP1 act -8 and aDG glyco act 0.
Screening CC(c1ccccc1)N(CCC(c1ccccc1)C1CCOC(C)(C)C1)C(=O)c1ccco1 (stereo not given) returned GRIN3A LBD mod -3, CHOP UPR activ 2, CHOP inh 80*, MPTP inh 0, UPR XBP1 act -1 and aDG glyco act 0.
`CC1CCCN(c2ccc(C(=O)NCc3ccccc3)cn2)C1` (stereo not given) gave GRIN3A LBD mod -2, CHOP UPR activ 6, CHOP inh 25, MPTP inh -3, UPR XBP1 act 19 and aDG glyco act 1.
`CC1CN(c2ccc([N+](=O)[O-])cc2Cl)CCN1S(C)(=O)=O` (stereo not given) gave GRIN3A LBD mod 1, CHOP UPR activ 0, CHOP inh 0, MPTP inh 0, UPR XBP1 act 2 and aDG glyco act 0.
Screening O=C(Nc1ccc(N2CCN(Cc3ccccc3F)CC2)cc1)c1ccccc1[N+](=O)[O-] returned GRIN3A LBD mod -2, CHOP UPR activ -1, CHOP inh 36, MPTP inh 0, UPR XBP1 act 3 and aDG glyco act 0.
For COc1ccc(N2CCN(CC(=O)Nc3ncc(C)s3)CC2)cc1 the results were GRIN3A LBD mod 0, CHOP UPR activ 1, MPTP inh -1, UPR XBP1 act -5 and aDG glyco act 0.
CC1Cc2c([nH]c3ccccc23)C(=O)N1 (stereo not given) was read as GRIN3A LBD mod 0, CHOP UPR activ 2, MPTP inh 0, UPR XBP1 act 0 and aDG glyco act 0.
CCN=c1scc(C)n1/N=C/c1cc(Br)c(O)c(Br)c1 was read as GRIN3A LBD mod -3, CHOP UPR activ -1, CHOP inh 29, MPTP inh 1, UPR XBP1 act 2 and aDG glyco act 0.
`CCN(CC)c1ccc(CN(C(=O)c2cccs2)C2CCS(=O)(=O)C2)cc1` (stereo not given) gave GRIN3A LBD mod 1, CHOP UPR activ -2, MPTP inh -1, UPR XBP1 act -2 and aDG glyco act 0.
CCOC(=O)NC(NC(=S)Nc1ccc(OCC)cc1)C(Cl)(Cl)Cl (stereo not given) was read as GRIN3A LBD mod -4, CHOP UPR activ 0, CHOP inh -56, MPTP inh 8, UPR XBP1 act -3 and aDG glyco act 0.
`O=C(N/N=C/c1ccsc1)c1c[nH]c2ccccc12` gave GRIN3A LBD mod 31*, CHOP UPR activ 7, MPTP inh -2, UPR XBP1 act -3 and aDG glyco act 0.
Screening COc1ccc(S(=O)(=O)N2CCN(C)CC2)cc1NC(=O)c1ccccc1 returned GRIN3A LBD mod 1, CHOP UPR activ 1, MPTP inh -1, UPR XBP1 act 4 and aDG glyco act 0.
`CCOc1ccc(C(=O)N[C@H](C(=O)Nc2cccc(S(=O)(=O)N3CCCCC3)c2)C(C)C)cc1` gave GRIN3A LBD mod -5, CHOP UPR activ 2, CHOP inh 85*, MPTP inh 2, UPR XBP1 act 1 and aDG glyco act 0.
O=C(COc1ccc(/C=C\[N+](=O)[O-])cc1)N1CCOCC1 was read as GRIN3A LBD mod 0, CHOP UPR activ 3, CHOP inh 85*, MPTP inh -4, UPR XBP1 act 2 and aDG glyco act 0.
`COc1ccccc1C(CNC(=O)c1ccc(NS(=O)(=O)c2ccc(F)c(C)c2)cc1)N(C)C` (stereo not given) gave GRIN3A LBD mod 10*, CHOP UPR activ -2, MPTP inh 1, UPR XBP1 act -4 and aDG glyco act 0.
`COc1ccc(C(CC(=O)O)NS(=O)(=O)c2ccc3c(c2)N(C(C)=O)CC(C)O3)cc1` (stereo not given) gave GRIN3A LBD mod -2, CHOP UPR activ -1, MPTP inh 0, UPR XBP1 act -5 and aDG glyco act 0.
Screening COc1ccc(S(=O)(=O)NC2CC3CCC2C3)cc1 (stereo not given) returned GRIN3A LBD mod 0, CHOP UPR activ 2, MPTP inh 0, UPR XBP1 act -2 and aDG glyco act 0.
For N=C(CC1CC(=O)NC(=O)C1)C1=C(O)CCCC1=O the results were GRIN3A LBD mod -3, CHOP UPR activ 2, CHOP inh -3, MPTP inh 0, UPR XBP1 act 2 and aDG glyco act 0.
Cc1cc2cc(CN(Cc3ccc4c(c3)OCO4)Cc3nnnn3C3CCCC3)c(=O)[nH]c2cc1C was read as GRIN3A LBD mod -7, CHOP UPR activ 1, CHOP inh 16, MPTP inh 3, UPR XBP1 act 1 and aDG glyco act 0.
For CCOc1cc(/C=C2/C(=O)ON=C2C)cc(Br)c1O the results were GRIN3A LBD mod 21*, CHOP UPR activ 3, MPTP inh 3, UPR XBP1 act -1 and aDG glyco act 0.
Screening Cc1cc2oc(=O)cc(Cn3ncc(Cl)c(Cl)c3=O)c2cc1Cl returned GRIN3A LBD mod 0, CHOP UPR activ 2, CHOP inh 105*, MPTP inh 0, UPR XBP1 act -8 and aDG glyco act -1.
Screening O=C(Nc1ccc(NC(=S)NC(=O)c2cccs2)cc1)c1ccccc1 returned GRIN3A LBD mod 26*, CHOP UPR activ 1, CHOP inh 49, MPTP inh 1, UPR XBP1 act 1 and aDG glyco act 0.
Screening COc1ccc(Nc2cc(Nc3cc(OC)c(OC)c(OC)c3)ncn2)cc1 returned GRIN3A LBD mod 14*, CHOP UPR activ 1, MPTP inh -1, UPR XBP1 act -1 and aDG glyco act 0.
Screening O=C(CC1Sc2ccccc2NC1=O)c1ccc(Br)cc1 (stereo not given) returned GRIN3A LBD mod -2, CHOP UPR activ 6, CHOP inh 72*, MPTP inh 4, UPR XBP1 act 2 and aDG glyco act 0.
Screening N=c1c2c(ncn1Cc1ccco1)Oc1c(ccc3ccccc13)C2c1ccccc1 (stereo not given) returned GRIN3A LBD mod -2, CHOP UPR activ 2, CHOP inh 89*, MPTP inh 4, UPR XBP1 act 6 and aDG glyco act 1.
`Cn1ncc(Cl)c1C(=O)N1CCN(c2ccccc2)CC1` gave GRIN3A LBD mod 2, CHOP UPR activ -3, MPTP inh 1, UPR XBP1 act -5 and aDG glyco act 0.
For O=S(=O)(c1ccc(F)c(F)c1)N1CCN(CCc2ccccc2)CC1 the results were GRIN3A LBD mod 1, CHOP UPR activ 2, MPTP inh 0, UPR XBP1 act -3 and aDG glyco act 0.

From PubChem BioAssay
